Active and inactive are the calls of the source. The rule behind the calls is not given here.
Assays:
MGC-803 [1] = test: Induction of apoptosis in human MGC803 cells assessed as early apoptotic cells at 8 uM measured after 48 hrs by Annexin-V FITC/PI staining based flow cytometry (reference value: 0.19%); format: functional
MGC-803 [2] = test: Induction of apoptosis in human MGC803 cells assessed as late apoptotic cells at 8 uM measured after 48 hrs by Annexin-V FITC/PI staining based flow cytometry (reference value: 2.74%); format: functional
MGC-803 [3] = test: Induction of apoptosis in human MGC803 cells assessed as viable cells at 8 uM measured after 48 hrs by Annexin-V FITC/PI staining based flow cytometry (reference value: 92.33%); format: functional; details: read-out: Activity
[4] = Acute toxicity in C57BL/6 mouse assessed as heart tissue damage at 2 g/kg, po administered via gavage measured up to 14 days by HE staining based assay; format: organism-based; details: in vivo, 2000 mg/kg, 336 h, time <=14 day
In short: (§1)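 Mice aged 8-10 weeks, 20 females and 20 males, split into two groups: vehicle control (0.5% CMC-Na) or a single oral gavage dose of 2000 mg/kg. Animals were fed and observed normally for 14 days, recording body weight, mortality and behaviour. Heart, liver, spleen, lung and kidney sections were then fixed, embedded and H&E stained.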

[5] = molecular target: T1, Protein deacetylase HDAC6 (Homo sapiens) (UniProt Q9UBN7); test: Binding affinity to HDAC6 in human MGC803 cells assessed as increase in thermal stability at 4 uM after 6 hrs by CETSA; format: cell-based; details: MGC-803
T1 sequence (whole entry): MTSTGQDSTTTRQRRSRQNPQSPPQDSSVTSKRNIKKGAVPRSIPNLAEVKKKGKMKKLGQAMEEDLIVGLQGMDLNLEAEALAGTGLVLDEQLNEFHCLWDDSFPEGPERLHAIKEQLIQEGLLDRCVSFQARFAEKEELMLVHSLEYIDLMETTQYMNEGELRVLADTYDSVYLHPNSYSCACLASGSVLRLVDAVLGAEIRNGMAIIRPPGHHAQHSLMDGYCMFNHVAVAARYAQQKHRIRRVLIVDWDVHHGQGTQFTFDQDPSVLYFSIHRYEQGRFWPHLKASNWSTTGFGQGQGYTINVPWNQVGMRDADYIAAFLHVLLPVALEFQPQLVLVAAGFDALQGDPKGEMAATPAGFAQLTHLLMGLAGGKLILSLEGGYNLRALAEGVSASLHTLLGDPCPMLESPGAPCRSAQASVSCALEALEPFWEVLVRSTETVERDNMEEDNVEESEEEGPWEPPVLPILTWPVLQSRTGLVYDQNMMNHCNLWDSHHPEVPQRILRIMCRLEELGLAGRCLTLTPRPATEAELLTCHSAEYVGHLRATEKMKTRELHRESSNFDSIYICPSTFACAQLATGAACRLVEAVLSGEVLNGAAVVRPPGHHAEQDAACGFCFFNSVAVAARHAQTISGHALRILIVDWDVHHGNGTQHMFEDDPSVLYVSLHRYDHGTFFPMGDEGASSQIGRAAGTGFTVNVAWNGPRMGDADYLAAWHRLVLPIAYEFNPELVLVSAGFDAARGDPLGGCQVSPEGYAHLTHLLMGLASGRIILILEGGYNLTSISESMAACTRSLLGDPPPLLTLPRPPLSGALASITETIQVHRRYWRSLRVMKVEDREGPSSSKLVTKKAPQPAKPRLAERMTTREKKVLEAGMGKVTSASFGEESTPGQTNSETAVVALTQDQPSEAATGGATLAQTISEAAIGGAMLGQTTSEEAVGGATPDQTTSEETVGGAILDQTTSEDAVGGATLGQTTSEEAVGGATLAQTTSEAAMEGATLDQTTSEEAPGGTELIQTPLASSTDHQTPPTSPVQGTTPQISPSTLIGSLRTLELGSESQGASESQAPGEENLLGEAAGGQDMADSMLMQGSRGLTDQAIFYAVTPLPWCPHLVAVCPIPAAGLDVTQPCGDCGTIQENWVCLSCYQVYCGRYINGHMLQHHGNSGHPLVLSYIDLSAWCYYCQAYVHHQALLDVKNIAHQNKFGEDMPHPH
In short: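 MGC803 grown 24 h in 6-well plates, then exposed to DMSO or 4 µM compound for 6 h. Cells resuspended in ice-cold PBS and split into 6 tubes. Lysed by repeated freeze-thaw, heated 3 min across a 44 to 54 °C gradient. Soluble HDAC6 in the supernatant read by Western blot.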

MGC-803 [6] = test: Induction of apoptosis in human MGC803 cells assessed as increase in PARP expression after 48 hrs by Western blotting analysis; format: functional, cell-based; details: dose 2-8 µM
In short: (§2)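 MGC803 cells treated for 48 h, then lysed (0.1% SDS, 150 mM NaCl, 25 mM Tris-HCl, 1% deoxycholate, 1% NP-40, 1% PMSF). Protein quantified by BCA and resolved on 8–10% SDS-PAGE onto PVDF. Blocked in 5% milk, primary antibodies overnight at 4 °C, HRP secondary, ECL. GAPDH, total α-tubulin and H3 as references. Mean ± SD of three experiments.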

MGC-803 [7] = test: Inhibition of cell invasion in human MGC803 cells after 72 hrs by transwell assay; format: functional, cell-based; details: dose 2-8 µM
In short: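 Matrigel-coated transwell: cells in upper chamber with 1% FBS medium, 20% FBS medium below, compound added, 72 h. Cells fixed in 4% paraformaldehyde, DAPI-stained, then imaged and analyzed by high-content analysis. Mean ± SD of three experiments versus DMSO.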

MGC-803 [8] = test: Induction of apoptosis in human MGC803 cells assessed as downregulation of Bcl2 expression after 48 hrs by Western blotting analysis; format: functional, cell-based; details: dose 2-8 µM; in short: as §2
[9] = molecular target: T2, Protein deacetylase HDAC6 (Homo sapiens, UniProt Q9UBN7); test: Binding affinity to recombinant human HDAC6 by BLI assay
T2 sequence (Q9UBN7 whole entry): T1 sequence (whole entry)

MGC-803 [10] = test: Induction of apoptosis in human MGC803 cells assessed as increase in caspase-9 expression after 48 hrs by Western blotting analysis; format: functional, cell-based; details: dose 2-8 µM; in short: as §2
[11] = Acute toxicity in C57BL/6 mouse assessed as lung tissue damage at 2 g/kg, po administered via gavage measured up to 14 days by HE staining based assay; format: organism-based; details: in vivo, 2000 mg/kg, 336 h, time <=14 day; in short: as §1
MGC-803 [12] = test: Induction of apoptosis in human MGC803 cells assessed as viable cells at 4 uM measured after 48 hrs by Annexin-V FITC/PI staining based flow cytometry (reference value: 92.33%); format: functional; details: read-out: Activity
[13] = Acute toxicity in C57BL/6 mouse assessed as liver tissue damage at 2 g/kg, po administered via gavage measured up to 14 days by HE staining based assay; format: organism-based; details: in vivo, 2000 mg/kg, 336 h, time <=14 day; in short: as §1
[14] = Acute toxicity in C57BL/6 mouse assessed as mortality at 2 g/kg, po administered via gavage measured up to 14 days; format: organism-based; details: in vivo, 2000 mg/kg, 336 h, time <=14 day; in short: as §1
[15] = molecular target: T2, Protein deacetylase HDAC6; test: Inhibition of recombinant full length human HDAC6 expressed in baculovirus infected Sf9 cells using Z-(Ac)-Lys-AMC as substrate incubated for 40 mins by fluorescence based assay
[16] = molecular target: T1, Protein deacetylase HDAC6 (Homo sapiens); details: Sf9, dose 100.0 nM, time 40.0 min
Histone deacetylase 3 = Histone deacetylase 3 (Homo sapiens, UniProt O15379); test: Inhibition of HDAC3 (unknown origin)
Sequence of Histone deacetylase 3 (O15379 whole entry): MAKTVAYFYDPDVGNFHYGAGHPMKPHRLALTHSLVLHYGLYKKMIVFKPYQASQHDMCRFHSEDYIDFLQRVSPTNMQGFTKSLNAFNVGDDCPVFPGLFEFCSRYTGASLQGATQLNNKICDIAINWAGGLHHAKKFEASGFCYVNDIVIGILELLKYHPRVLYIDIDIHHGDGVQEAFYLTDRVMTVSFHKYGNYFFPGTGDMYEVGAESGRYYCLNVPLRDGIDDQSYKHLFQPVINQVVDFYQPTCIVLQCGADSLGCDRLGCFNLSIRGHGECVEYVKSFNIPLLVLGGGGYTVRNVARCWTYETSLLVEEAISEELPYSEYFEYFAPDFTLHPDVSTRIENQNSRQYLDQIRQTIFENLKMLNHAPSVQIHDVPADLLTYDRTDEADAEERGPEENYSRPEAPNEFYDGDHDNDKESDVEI

Histone deacetylase 1 = Histone deacetylase 1 (Homo sapiens, UniProt Q13547); details: dose 100.0 nM, time 40.0 min
Sequence of Histone deacetylase 1 (Q13547 whole entry): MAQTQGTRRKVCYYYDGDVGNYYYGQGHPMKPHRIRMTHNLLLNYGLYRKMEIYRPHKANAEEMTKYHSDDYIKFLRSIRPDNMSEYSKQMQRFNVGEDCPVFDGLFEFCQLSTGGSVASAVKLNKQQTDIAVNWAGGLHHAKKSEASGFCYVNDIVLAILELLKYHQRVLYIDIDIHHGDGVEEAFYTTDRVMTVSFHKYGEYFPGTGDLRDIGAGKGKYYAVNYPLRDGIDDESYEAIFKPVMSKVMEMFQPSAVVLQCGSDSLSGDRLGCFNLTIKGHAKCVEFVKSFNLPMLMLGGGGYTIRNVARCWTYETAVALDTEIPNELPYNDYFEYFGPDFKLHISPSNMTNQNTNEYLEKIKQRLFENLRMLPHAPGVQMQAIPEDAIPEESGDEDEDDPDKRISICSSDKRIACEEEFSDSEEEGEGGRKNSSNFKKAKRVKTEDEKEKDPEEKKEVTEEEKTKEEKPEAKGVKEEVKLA

SMILES: Cc1ccc(-c2nc(CNc3ccc(C(=O)NO)cc3)n(-c3ccccc3)n2)s1
- Activity (MGC-803 [1]): 8.76%
- Activity (MGC-803 [2]): 45.65%
- viability at 8 µM (MGC-803 [3]): 43.6%
- Activity [4]: Non-Toxic
- Activity [5]: Active
- Activity (MGC-803 [6]): Dose-Dependent Effect
- inhibition (MGC-803 [7]): Dose-Dependent Effect
- Activity (MGC-803 [8]): Dose-Dependent Effect
- Kd [9]: 7.1 nM
- Activity (MGC-803 [10]): Dose-Dependent Effect
- Activity [11]: Non-Toxic
- viability at 4 µM (MGC-803 [12]): 79.3%
- Activity [13]: Non-Toxic
- Activity [14]: Non-Toxic
- IC50 [15]: 30.6 nM
- inhibition [16]: 79.7%
- IC50 (Histone deacetylase 3): 235 nM
- inhibition (Histone deacetylase 1): 30.1%
